Data published in ChEMBL document CHEMBL1137942, “Design, synthesis, and biological activity of novel, potent, and selective (benzoylaminomethyl)thiophene sulfonamide inhibitors of c-Jun-N-terminal kinase” (J Med Chem, 2004).
Activity calls are given as the source filed them. The rule behind the calls is not given here.

Experiments:
[1] = biological target: Serine/threonine-protein kinase Chk1 (Homo sapiens) (UniProt O14757); assay: Percentage activity of human CHK1 in the presence of 10 uM of compound and 10 uM of ATP in comparison with control
[2] = biological target: Mitogen-activated protein kinase 9, JNK2 (Homo sapiens) (UniProt P45984); assay: Percentage activity of human JNK2a2 in the presence of 10 uM of compound and 10 uM of ATP in comparison with control
[3] = biological target: Mitogen-activated protein kinase 8 (Homo sapiens) (UniProt P45983); assay: Percentage activity of human JNK1a1 in the presence of 10 uM of compound and 10 uM of ATP in comparison with control
[4] = biological target: Ca2+/calmodulin-dependent protein kinase II (CaM kinase II) (Rattus norvegicus) (UniProt P11275+P08413+P15791+P11730); assay: Percentage activity of rat CaMKII in the presence of 10uM of compound and 10uM of ATP in comparison with control; type: protein assay
[5] = biological target: Protein kinase C beta type (Homo sapiens) (UniProt P05771); assay: Percentage activity of human PKC betaII -His in the presence of 10 uM of compound and 10 uM of ATP in comparison with control
[6] = system: Saccharomyces cerevisiae; assay: Percentage activity of yeast CK1 in the presence of 10 uM of compound and 10 uM of ATP in comparison with control
[7] = biological target: Rho-associated protein kinase 2 (Homo sapiens) (UniProt O75116); assay: Percentage activity of human ROCK-II in the presence of 10 uM of compound and 10 uM of ATP in comparison with control
[8] = biological target: Tyrosine-protein kinase Fyn (Homo sapiens) (UniProt P06241); assay: Percentage activity of human Fyn in the presence of 10 uM of compound and 10 uM of ATP in comparison with control
[9] = biological target: Proto-oncogene tyrosine-protein kinase Src (Homo sapiens) (UniProt P12931); assay: Percentage activity of human cSRC in the presence of 10 uM of compound and 10 uM of ATP in comparison with control
[10] = biological target: Ribosomal protein S6 kinase alpha-3 (Homo sapiens) (UniProt P51812); assay: Percentage activity of human Rsk3 in the presence of 10uM of compound and 10uM of ATP in comparison with control
[11] = biological target: RAF proto-oncogene serine/threonine-protein kinase (Homo sapiens) (UniProt P04049); assay: Percentage activity of human c-RAF in the presence of 10 uM of compound and 10 uM of ATP in comparison with control
[12] = biological target: Protein kinase C gamma type (Homo sapiens) (UniProt P05129); assay: Percentage activity of human PKC gamma in the presence of 10 uM of compound and 10 uM of ATP in comparison with control
[13] = biological target: Cyclin-dependent kinase 7/ cyclin H (Homo sapiens) (UniProt P51946+P50613); assay: Percentage activity of human CDK7 with cyclin H/MAT1) in the presence of 10 uM of compound and 10 uM of ATP in comparison with control; type: protein-complex assay
[14] = system: SCG; assay: Cell activity of JNK inhibitors in neuronal apoptosis assay in SCG cells, percentage rescued neurons at 1 uM compound concentration after 24 hours; type: functional, cell-based; settings: Rattus norvegicus
[15] = biological target: Cytoplasmic tyrosine-protein kinase BMX (Homo sapiens) (UniProt P51813); assay: Percentage activity of human Bmx in the presence of 10uM of compound and 10uM of ATP in comparison with control
[16] = biological target: Ribosomal protein S6 kinase alpha-1 (Homo sapiens) (UniProt Q15418); assay: Percentage activity of human Rsk1 in the presence of 10 uM of compound and 10 uM of ATP in comparison with control
[17] = biological target: Mitogen-activated protein kinase 11 (Homo sapiens) (UniProt Q15759); assay: Percentage activity of human SAPK2b in the presence of 10 uM of compound and 10 uM of ATP in comparison with control
[18] = biological target: Mitogen-activated protein kinase 14 (Homo sapiens) (UniProt Q16539); assay: Percentage activity of human SAPK2a in the presence of 10 uM of compound and 10 uM of ATP in comparison with control
[19] = biological target: Casein kinase II (Homo sapiens) (UniProt P67870+P68400+P19784); assay: Percentage activity of human CK2 in the presence of 10 uM of compound and 10 uM of ATP in comparison with control; type: protein-complex assay
[20] = biological target: Mitogen-activated protein kinase 1 (Homo sapiens) (UniProt P28482); assay: Percentage activity of human MAPK2 in the presence of 10 uM of compound and 10 uM of ATP in comparison with control
[21] = biological target: RAC-gamma serine/threonine-protein kinase (Homo sapiens) (UniProt Q9Y243); assay: Percentage activity of human PKB gamma in the presence of 10uM of compound and 10uM of ATP in comparison with control
[22] = system: SCG; assay: Cell activity of JNK inhibitors in neuronal apoptosis assay in SCG cells, percentage rescued neurons at 3 uM compound concentration after 48 hours; type: functional, Rattus norvegicus
Outline: (§1)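 They were cultured in Leibowitz medium with 5% rat serum, 0.75 µg/mL NGF 7S and arabinosine C 10^-5 M. On day 4, medium was switched to 10 µg/mL anti-NGF antibody without NGF or AraC, with inhibitor in 1% DMSO. After 24 h, cells were refed initial medium minus AraC. After another 24 h, viability was read by MTT (0.5 mg/mL, 30 min, 37 °C), OD 590 nm.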

[23] = system: SCG; assay: Cell activity of JNK inhibitors in neuronal apoptosis assay in SCG cells, percentage rescued neurons at 10uM compound concentration after 48 hours; type: functional, Rattus norvegicus; outline: as §1
[24] = biological target: Dual specificity mitogen-activated protein kinase kinase 1 (Homo sapiens) (UniProt Q02750); assay: Percentage activity of human MEK1 in the presence of 10 uM of compound and 10 uM of ATP in comparison with control
[25] = biological target: Serine/threonine-protein kinase D2 (Homo sapiens) (UniProt Q9BZL6); assay: Percentage activity of human PKD2 in the presence of 10 uM of compound and 10 uM of ATP in comparison with control
[26] = biological target: CDK6/cyclin D3 (Homo sapiens) (UniProt P30281+Q00534); assay: Percentage activity of human CDK6 with cyclin D3) in the presence of 10uM of compound and 10uM of ATP in comparison with control; type: protein-complex assay
[27] = biological target: Cyclin-dependent kinase 2/cyclin A (Homo sapiens) (UniProt P24941+P20248+P78396); assay: Percentage activity of human CDK2 (with cyclin A) in the presence of 10 uM of compound and 10 uM of ATP in comparison with control; type: protein-complex assay
[28] = biological target: Mitogen-activated protein kinase 12 (Homo sapiens) (UniProt P53778); assay: Percentage activity of human SAPK3 in the presence of 10 uM of compound and 10 uM of ATP in comparison with control
[29] = biological target: Serine/threonine-protein kinase N2 (Homo sapiens) (UniProt Q16513); assay: Percentage activity of human PRK2 in the presence of 10 uM of compound and 10 uM of ATP in comparison with control

Ribosomal protein S6 kinase alpha-1 (Homo sapiens), sequence (Q15418 whole entry): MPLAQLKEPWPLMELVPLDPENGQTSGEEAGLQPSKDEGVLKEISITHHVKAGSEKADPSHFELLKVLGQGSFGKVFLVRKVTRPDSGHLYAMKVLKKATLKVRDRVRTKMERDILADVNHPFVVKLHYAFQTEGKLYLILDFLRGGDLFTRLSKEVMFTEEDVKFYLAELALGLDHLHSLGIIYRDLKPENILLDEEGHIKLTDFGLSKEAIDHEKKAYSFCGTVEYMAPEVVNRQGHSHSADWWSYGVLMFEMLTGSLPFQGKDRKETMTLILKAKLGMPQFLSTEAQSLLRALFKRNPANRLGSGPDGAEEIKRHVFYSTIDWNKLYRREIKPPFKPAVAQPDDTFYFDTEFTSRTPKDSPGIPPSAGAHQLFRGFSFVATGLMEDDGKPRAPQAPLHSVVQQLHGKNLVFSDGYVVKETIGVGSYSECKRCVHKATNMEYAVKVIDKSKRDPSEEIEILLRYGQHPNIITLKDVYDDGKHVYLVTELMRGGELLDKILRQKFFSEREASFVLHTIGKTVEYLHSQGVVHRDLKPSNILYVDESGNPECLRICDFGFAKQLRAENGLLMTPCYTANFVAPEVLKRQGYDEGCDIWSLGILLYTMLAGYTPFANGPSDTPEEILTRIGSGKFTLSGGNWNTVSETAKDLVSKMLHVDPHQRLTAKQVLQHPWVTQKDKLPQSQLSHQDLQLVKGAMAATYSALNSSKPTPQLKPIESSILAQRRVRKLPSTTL
Rho-associated protein kinase 2 (Homo sapiens), sequence (O75116 whole entry, looked up): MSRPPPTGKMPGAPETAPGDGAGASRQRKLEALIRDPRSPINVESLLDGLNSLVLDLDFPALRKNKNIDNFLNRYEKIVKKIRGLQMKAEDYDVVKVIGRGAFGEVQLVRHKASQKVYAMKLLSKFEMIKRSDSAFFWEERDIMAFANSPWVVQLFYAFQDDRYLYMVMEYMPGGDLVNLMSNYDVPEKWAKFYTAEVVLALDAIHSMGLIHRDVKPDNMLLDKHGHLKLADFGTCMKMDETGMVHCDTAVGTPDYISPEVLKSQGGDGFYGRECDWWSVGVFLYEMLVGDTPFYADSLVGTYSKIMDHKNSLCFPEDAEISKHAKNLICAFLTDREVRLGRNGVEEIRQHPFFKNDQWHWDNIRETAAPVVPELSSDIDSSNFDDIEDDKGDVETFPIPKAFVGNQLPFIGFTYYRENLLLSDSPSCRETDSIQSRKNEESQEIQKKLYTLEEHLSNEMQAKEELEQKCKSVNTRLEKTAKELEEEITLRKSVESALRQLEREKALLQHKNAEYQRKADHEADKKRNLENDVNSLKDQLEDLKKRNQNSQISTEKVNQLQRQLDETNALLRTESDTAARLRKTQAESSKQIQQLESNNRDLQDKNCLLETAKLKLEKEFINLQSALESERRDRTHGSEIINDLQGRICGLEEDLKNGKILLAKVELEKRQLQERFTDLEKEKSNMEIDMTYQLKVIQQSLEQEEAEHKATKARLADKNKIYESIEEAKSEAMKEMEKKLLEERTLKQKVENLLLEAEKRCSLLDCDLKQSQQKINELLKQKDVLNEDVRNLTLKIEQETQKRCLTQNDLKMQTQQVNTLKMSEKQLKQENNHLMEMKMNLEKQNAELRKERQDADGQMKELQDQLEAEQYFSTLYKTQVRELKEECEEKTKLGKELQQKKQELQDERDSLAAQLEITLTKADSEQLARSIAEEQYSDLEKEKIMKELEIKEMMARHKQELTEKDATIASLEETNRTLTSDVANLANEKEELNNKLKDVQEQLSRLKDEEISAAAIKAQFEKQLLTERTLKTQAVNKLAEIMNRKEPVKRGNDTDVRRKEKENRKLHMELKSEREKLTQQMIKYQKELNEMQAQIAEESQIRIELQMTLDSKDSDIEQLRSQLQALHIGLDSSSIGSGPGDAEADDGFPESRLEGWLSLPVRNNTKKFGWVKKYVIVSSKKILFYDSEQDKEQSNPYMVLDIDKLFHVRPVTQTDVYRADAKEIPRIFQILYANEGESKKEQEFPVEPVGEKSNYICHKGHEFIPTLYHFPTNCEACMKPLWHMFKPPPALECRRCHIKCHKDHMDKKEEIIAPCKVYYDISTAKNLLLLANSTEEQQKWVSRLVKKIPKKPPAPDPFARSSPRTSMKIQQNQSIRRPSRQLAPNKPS
Dual specificity mitogen-activated protein kinase kinase 1 (Homo sapiens), sequence (Q02750 whole entry): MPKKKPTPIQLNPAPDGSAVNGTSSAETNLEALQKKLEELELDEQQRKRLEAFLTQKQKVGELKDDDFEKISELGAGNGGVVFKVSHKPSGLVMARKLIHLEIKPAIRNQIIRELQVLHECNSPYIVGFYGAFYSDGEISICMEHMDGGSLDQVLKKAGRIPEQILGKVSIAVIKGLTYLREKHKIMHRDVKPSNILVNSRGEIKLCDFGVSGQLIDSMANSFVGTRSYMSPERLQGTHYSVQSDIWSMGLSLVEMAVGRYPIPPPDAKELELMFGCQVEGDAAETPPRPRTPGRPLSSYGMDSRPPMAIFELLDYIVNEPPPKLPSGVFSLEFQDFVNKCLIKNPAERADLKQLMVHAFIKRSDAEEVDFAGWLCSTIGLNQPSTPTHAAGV
RAC-gamma serine/threonine-protein kinase (Homo sapiens), sequence (Q9Y243 whole entry): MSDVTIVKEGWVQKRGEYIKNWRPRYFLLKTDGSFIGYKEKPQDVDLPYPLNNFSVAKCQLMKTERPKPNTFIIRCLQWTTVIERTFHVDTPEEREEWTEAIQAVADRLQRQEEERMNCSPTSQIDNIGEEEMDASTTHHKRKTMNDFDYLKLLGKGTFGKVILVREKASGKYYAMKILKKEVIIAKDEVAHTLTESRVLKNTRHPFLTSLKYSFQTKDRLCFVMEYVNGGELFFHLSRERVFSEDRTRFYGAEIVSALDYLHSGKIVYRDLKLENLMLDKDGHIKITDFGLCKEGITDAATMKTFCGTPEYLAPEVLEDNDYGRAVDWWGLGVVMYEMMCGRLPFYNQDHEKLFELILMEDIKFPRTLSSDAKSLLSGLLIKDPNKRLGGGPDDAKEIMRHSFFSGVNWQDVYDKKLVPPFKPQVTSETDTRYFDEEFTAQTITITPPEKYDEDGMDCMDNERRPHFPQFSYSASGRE
Serine/threonine-protein kinase Chk1 (Homo sapiens), sequence (O14757 whole entry): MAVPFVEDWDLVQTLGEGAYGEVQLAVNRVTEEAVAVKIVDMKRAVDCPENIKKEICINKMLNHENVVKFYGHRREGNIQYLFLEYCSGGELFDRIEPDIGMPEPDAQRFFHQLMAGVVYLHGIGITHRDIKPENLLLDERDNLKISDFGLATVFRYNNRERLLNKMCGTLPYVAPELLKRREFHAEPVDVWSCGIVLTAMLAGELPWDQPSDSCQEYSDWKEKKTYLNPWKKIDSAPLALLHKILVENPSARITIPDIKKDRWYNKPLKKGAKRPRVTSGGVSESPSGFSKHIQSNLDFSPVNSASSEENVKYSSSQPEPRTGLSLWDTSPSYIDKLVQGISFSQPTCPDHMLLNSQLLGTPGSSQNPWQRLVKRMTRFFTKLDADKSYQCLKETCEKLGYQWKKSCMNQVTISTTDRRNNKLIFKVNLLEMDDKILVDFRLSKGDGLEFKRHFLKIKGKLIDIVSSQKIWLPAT
Ribosomal protein S6 kinase alpha-3 (Homo sapiens), sequence (P51812 whole entry): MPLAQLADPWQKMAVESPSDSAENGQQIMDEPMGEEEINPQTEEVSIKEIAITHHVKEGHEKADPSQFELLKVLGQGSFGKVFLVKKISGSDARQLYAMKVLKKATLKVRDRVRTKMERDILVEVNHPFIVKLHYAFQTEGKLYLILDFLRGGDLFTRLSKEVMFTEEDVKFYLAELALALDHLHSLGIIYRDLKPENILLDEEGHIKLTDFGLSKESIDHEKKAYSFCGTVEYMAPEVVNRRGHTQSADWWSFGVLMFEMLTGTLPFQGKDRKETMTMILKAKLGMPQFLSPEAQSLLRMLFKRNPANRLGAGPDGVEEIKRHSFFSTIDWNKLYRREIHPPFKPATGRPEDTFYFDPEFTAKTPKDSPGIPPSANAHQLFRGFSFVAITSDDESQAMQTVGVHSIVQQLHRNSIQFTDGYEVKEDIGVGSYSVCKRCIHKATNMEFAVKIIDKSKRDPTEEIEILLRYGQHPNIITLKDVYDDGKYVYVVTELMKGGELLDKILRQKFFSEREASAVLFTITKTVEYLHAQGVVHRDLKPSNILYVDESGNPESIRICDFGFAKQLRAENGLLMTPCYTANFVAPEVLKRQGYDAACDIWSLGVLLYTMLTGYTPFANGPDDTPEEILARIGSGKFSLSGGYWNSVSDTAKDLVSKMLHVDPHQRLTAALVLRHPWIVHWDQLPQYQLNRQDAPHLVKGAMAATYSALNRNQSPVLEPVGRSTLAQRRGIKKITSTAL
Mitogen-activated protein kinase 11 (Homo sapiens), sequence (Q15759 whole entry): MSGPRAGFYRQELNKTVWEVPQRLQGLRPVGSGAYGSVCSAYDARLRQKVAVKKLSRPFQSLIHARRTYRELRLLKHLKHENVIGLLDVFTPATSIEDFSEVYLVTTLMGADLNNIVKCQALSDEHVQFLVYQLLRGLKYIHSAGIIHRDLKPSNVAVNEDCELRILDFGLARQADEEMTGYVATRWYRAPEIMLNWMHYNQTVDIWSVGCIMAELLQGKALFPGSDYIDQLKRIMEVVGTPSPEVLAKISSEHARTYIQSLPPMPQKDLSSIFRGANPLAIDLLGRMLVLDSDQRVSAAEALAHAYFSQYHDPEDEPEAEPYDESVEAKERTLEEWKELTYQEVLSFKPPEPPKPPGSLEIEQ
Mitogen-activated protein kinase 8 (Homo sapiens), sequence (P45983 whole entry): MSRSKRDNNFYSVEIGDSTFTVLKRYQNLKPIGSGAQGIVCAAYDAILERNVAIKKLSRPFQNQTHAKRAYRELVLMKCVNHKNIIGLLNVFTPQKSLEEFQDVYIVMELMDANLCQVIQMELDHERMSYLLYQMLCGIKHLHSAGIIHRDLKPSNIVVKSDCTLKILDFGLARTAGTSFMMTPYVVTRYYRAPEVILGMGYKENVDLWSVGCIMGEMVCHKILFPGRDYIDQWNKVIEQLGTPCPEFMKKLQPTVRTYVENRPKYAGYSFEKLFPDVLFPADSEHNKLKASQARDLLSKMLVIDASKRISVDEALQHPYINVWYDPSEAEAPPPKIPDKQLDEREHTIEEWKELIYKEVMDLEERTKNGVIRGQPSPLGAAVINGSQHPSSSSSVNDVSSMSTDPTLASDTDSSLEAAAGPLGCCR

Activity [1]: 130%
Activity [2]: 16%
Activity [3]: 20%
Activity [4]: 93%
Activity [5]: 88%
Activity [6]: 85%
Activity [7]: 101%
Activity [8]: 46%
Activity [9]: 67%
Activity [10]: 97%
Activity [11]: 93%
Activity [12]: 79%
Activity [13]: 94%
Activity [15]: 88%
Activity [16]: 93%
Activity [17]: 100%
Activity [18]: 77%
Activity [19]: 99%
Activity [20]: 106%
Activity [21]: 76%
Activity [24]: 98%
Activity [25]: 95%
Activity [26]: 102%
Activity [27]: 99%
Activity [28]: 106%
Activity [29]: 92%
SMILES: O=C(NCc1ccc(S(=O)(=O)N2CCC(n3nnc4ccccc43)CC2)s1)c1ccc(Cl)cc1
Rescued neurons [14]: inactive
Rescued neurons [22]: 25.2%
Rescued neurons [23]: 56%
